Hits are enriched below; roughly 4.8% of the tested compounds scored in any of these assays.
T cruzi repl: blocks replication of Trypanosoma cruzi; inhibition, % (test concentration not listed); 1.4% of 300,000 active; T. cruzi beta-gal in NIH3T3, luminescence, 90 h; AID 1885;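 active = mean inhibition across valid replicates above about 55%, limit read from the data; inconclusive = mean below that limit but half or more replicates reach it; inactive = mean below it, under half of replicates reach it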;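 note: signal also drops with host cell toxicity which is not excluded here; 0% = plate median of DMSO wells and 100% = zero luminescence signal; higher percent means less beta-gal luminescence so fewer parasites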
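System: mouse NIH/3T3 fibroblasts infected with β-gal-expressing T. cruzi Tulahuen C4 / Input: NIH/3T3 cells, 5,000 per well / Buffer or medium: Low-serum DMEM with 2% FBS / Probe or stimulus: 5000 reporter trypomastigotes per well / Schedule: ≥90 h infection period, 3 h prior cell attachment / Measured by: GalScreen luminescence, 60 min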
HSF-1 act: increases HSF-1 driven luciferase reporter signal | NIH3T3-HGL HSF-1 luciferase reporter, MG132, 8 h; 100% = twice DMSO control signal | activation, % at 9 µM | 1.7% of 300,000 active;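 active = mean replicate activation of at least 50% with a set share of replicates each reaching 50%; inconclusive = only one of those two conditions met; inactive = mean below 50% and too few replicates reaching it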;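 note: 0% = median of the neutral control wells and 100% = twice that signal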
Jurkat NFkB inh: inhibitors of the PMA/ionomycin-induced NF-kB reporter in Jurkat cells | PMA/ionomycin-induced NF-kB luciferase reporter, luminescence | AID 435003 | 0.53% of 330,000 active | inhibition, % at 4 µM; in the data active = inhibition above about 50%
GPR7 antagonist: blocks human GPR7 receptor signaling; P48145; GPR7-expressing cells, fluorescence antagonist assay; inhibition, % at 4.4 µM; 1.1% of 290,000 active; in the data active = inhibition above about 16%, passing the limit was not always enough;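 note: cells stimulated with the agonist NPW; 0% = agonist with vehicle and 100% = vehicle without agonist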
Target sequence (P48145 whole entry, looked up): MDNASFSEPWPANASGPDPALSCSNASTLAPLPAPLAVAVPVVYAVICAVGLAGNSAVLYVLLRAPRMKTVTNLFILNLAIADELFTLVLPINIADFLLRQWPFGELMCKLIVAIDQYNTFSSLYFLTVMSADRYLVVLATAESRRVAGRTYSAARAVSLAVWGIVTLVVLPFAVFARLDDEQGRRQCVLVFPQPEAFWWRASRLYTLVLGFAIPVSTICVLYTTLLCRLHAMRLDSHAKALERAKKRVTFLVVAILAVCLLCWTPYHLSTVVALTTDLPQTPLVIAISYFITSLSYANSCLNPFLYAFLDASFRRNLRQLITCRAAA
697 NFkB inh: lowers PMA/ionomycin-induced NF-kB signal in 697 B cells; 0.33% of 330,000 active; 697 B-cell NF-kB luciferase reporter, 16 h; inhibition, % at 4 µM; in the data active = inhibition above about 35%
HSF1 inhib: HSF1 inhibition. NIH3T3-HGL HSE-luciferase, MG132-induced, luminescence 8 h; stronger effect = lower value. activity change, negative = inhibition, % at 7.5 µM (by protocol). 0.77% of 300,000 active;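 active = more than half of replicate wells show activity change below -50%, luminescence cut by over half; inconclusive = some wells, but at most half, below -50%; inactive = no replicate well below -50%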;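 note: luciferase reports HSF-1 transcriptional activity via heat shock element; 0% = median of DMSO wells and -100% = zero luminescence signal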
GPR7 antag cf: human GPR7 antagonism, confirmation assay; shares compounds with GPR7 antagonist; GPR7-expressing cells, calcium fluorescence antagonist mode; inhibition, % at 4.4 µM; 52% of 2,400 active; AID 1952; in the data active = inhibition above about 24%;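 note: stimulated with the GPR7 agonist NPW; 0% = agonist plus vehicle and 100% = vehicle alone without agonist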
MCHR1 antag: MCHR1 (human) antagonism in GPR7 counter-screen; shares compounds with GPR7 antagonist; MCHR1-expressing cells, fluorescence antagonist assay; inhibition, % at 4.4 µM; 62% of 2,400 active; AID 2148; in the data active = inhibition above about 22%;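 note: 0% = vehicle with agonist and 100% = vehicle without agonist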
Jurkat NFkB conf: inhibitors of the PMA/ionomycin-induced NF-kB reporter in Jurkat cells, retest | AID 435020 | inhibition, % at 4 µM | 27% of 2,700 active | shares compounds with Jurkat NFkB inh | Jurkat NF-kB luciferase, 16 h;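 active = inhibition reaching about 45% at 4 µM in either replicate, limit read from the data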;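 note: plate controls were PMA/ionomycin stimulated DMSO wells for no effect and unstimulated DMSO wells for full effect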
* hit, by the source's call; ? = inconclusive; · = no result given.

SMILES	T cruzi repl	HSF-1 act	Jurkat NFkB inh	GPR7 antagonist	697 NFkB inh	HSF1 inhib	GPR7 antag cf	MCHR1 antag	Jurkat NFkB conf
CC(C)c1ccc(/C=C/C(=O)NC2=NCCS2)cc1	-2.5	48.4	-204.4	5.2	-170.7	22.4	·	·	-101.8
CN(C)S(=O)(=O)N1CCC(Oc2ccc(C(=O)NC3CCOC(C)(C)C3)cc2)CC1 (stereo not given)	-6.7	-5.5	8.3	-4.3	4.9	-0.1	·	·	·
c1ccc(-c2cn3c(n2)-c2ccccc2C3)cc1	-4.0	16.5	-159.6	1.5	-222.4	3.7	·	·	-146.9
CC(C)Oc1ccc(C(CCN)C2CCCCC2)cc1 (stereo not given)	32.6	6.8	56.1*	55.0*	8.5	4.7	48.8*	67.0*	11.2
O=C(COC(=O)c1cccc(Br)c1)NCCNC(=O)COC(=O)c1cccc(Br)c1	-7.0	12.4	-3.4	-8.1	-13.2	-1.4	·	·	·
C(=C\c1ccccc1)/CSc1nnc(-c2ccccc2)n1Cc1ccco1	-18.0	15.2	59.6*	31.5*	-40.8	25.1	41.5*	63.9*	23.4
Cc1ccc(NC(=O)CCNS(=O)(=O)c2ccc3c(c2)CCC(=O)N3)cc1C	4.5	9.7	11.1	-5.4	11.7	3.8	·	·	·
Cc1ccc2nc(C)c(CN3CCN(c4ccc([N+](=O)[O-])cc4Cl)CC3)n2c1	41.5	14.3	51.0*	22.9*	-25.5	20.2	52.4*	52.3*	46.0*
Nc1ccccc1C#CC(=O)c1ccccc1	?	83.6*	51.8*	37.4*	-109.0	58.0	70.9*	35.6*	12.8
O=C(NCc1ccccn1)Nc1cccc([N+](=O)[O-])c1	2.9	7.1	-15.4	-10.7	10.0	11.1	·	·	·
CCC(=O)N1c2ccc(S(=O)(=O)N3CCN(c4ccc([N+](=O)[O-])cc4)CC3)cc2CC1C (stereo not given)	3.6	6.4	51.7*	35.6*	31.6	-1.8	32.7*	44.0*	64.8*
CCn1cc(C(=O)O)c(=O)c2cnc(N3CCN(C(=S)Nc4ccccc4Cl)CC3)nc21	7.5	-26.3	6.7	-7.8	3.6	-9.3	·	·	·
CCN1/C(=C/C=C/c2oc3ccc4ccccc4c3[n+]2CC)Oc2ccc3ccccc3c21	39.1	300.3*	92.5*	44.6*	-24.4	238.0	54.6*	57.7*	42.5
COc1ccc([N+](=O)[O-])cc1NCC(=O)Nc1cc(S(=O)(=O)N2CCCCC2)ccc1C	·	·	6.4	·	10.0	·	·	·	·
O=S(=O)(c1ccc(Cl)nc1)N1CCCC1	·	·	3.8	·	17.9	·	·	·	·
CC[n+]1c(/C=C/c2c[nH]c3ccccc23)ccc2cc(C)ccc21	·	·	93.2*	38.7*	-59.1	·	36.9*	80.1*	30.5
C=CCn1c(C)cc(C(=O)COC(=O)COc2ccccc2C#N)c1C	-5.3	2.4	3.4	-3.5	-4.2	-3.0	·	·	·
O=C(NCc1n[nH]c(=O)c2ccccc12)C1CC(=O)N(c2ccc(Cl)cc2)C1 (stereo not given)	-0.5	-3.0	-16.3	·	-10.4	0.4	·	·	·
O=C(Nc1ccc(S(=O)(=O)N2CCCC2)cc1)c1ccc(CN2CCc3ccccc3C2)cc1	6.4	-0.1	74.5*	28.4*	-15.2	-0.7	47.3*	63.2*	75.1*
CCOC(=O)C1=C(c2ccccc2)NC(=O)NC1c1cc(Cl)c(O)c(OC)c1 (stereo not given)	-2.1	-27.7	0.7	-18.1	11.2	-7.2	·	·	·
O=C(C#Cc1ccccc1)c1ccco1	-19.4	-95.9	50.7*	56.3*	-61.9	-95.9*	57.6*	66.4*	18.1
O/C(=C\c1ccc2ccccc2n1)c1ccc(O)cc1O	-12.3	26.7	-170.0	16.9	-185.8	14.8	·	·	-15.3
C/C(=N\NC(=O)c1ccncc1)c1ccc(NC(=O)c2ccc(Cl)cc2)cc1	-6.4	22.4	-152.2	3.3	-164.9	-2.0	·	·	-91.6
Clc1ccc(CN2CCSCC2)cc1Cl	6.4	8.6	-0.7	-8.1	2.3	-7.8	·	·	·
Cn1cccc1/C=N/NC(=O)c1cc(-c2cccs2)nc2ccccc12	-18.7	-2.9	53.1*	-5.3	-15.3	4.1	·	·	3.5
SMILES	T cruzi repl	HSF-1 act	Jurkat NFkB inh	GPR7 antagonist	697 NFkB inh	HSF1 inhib	GPR7 antag cf	MCHR1 antag	Jurkat NFkB conf
COC(=O)c1ccc(NC(=O)C(=O)c2cccn2C)cc1	-8.4	60.7*	-169.8	-9.8	-121.5	20.0	·	·	-105.4
CCCCN1/C(=C/c2ccc3ccccc3[n+]2CC)Sc2ccccc21	62.7*	56.9*	86.8*	84.6*	33.4	11.4	81.2*	78.8*	67.2*
Cc1nn(-c2ccccc2)c(C)c1/C=N/NC(=O)c1cc(C2CC2)[nH]n1	3.1	-24.3	-5.6	-11.4	10.7	-3.7	·	·	·
COCCOC(=O)c1[nH]c2c(c1C)C(=O)CC(c1ccco1)C2 (stereo not given)	-39.2	-11.3	59.6*	23.9*	-14.6	-11.2	13.7	35.6*	9.8
COc1cccc(CN(C)C(=O)c2cc(COc3ccc4ncccc4c3)on2)c1	27.4	2.7	52.3*	33.3*	19.0	-5.1	40.2*	57.4*	45.7
CS(=O)c1nc(-c2ccc(Br)cc2)cc(-c2ccccc2)c1C#N (stereo not given)	14.7	56.4*	92.9*	53.9*	-188.0	40.0	97.3*	100.9*	91.3*
Cc1ccc(Cn2c(=N)n(CC(O)COc3ccccc3)c3ccccc32)cc1 (stereo not given)	58.9*	16.9	52.6*	29.1*	-39.7	10.6	43.1*	70.6*	12.1
COc1cc(NC(=O)c2ccccc2-c2ccccc2)cc(OC)c1	10.4	3.2	-10.2	-8.8	-26.7	7.4	·	·	·
Nc1nc(Cl)cc(N2CCC(c3cc(-c4ccc(Cl)cc4)n[nH]3)CC2)n1	58.2*	23.0	69.9*	37.8*	-8.4	1.8	26.0*	72.2*	63.3*
COc1ccc(N=C2S/C(=C\c3ccc(Cl)c([N+](=O)[O-])c3)C(=O)N2CCN(C)C)cc1	64.6*	94.7*	50.8*	48.5*	3.6	73.1	64.8*	59.4*	12.2
COc1ccc(C(=O)NNC(=O)c2ccccn2)cc1	-4.7	-75.6	52.1*	-0.2	-61.2	-67.7*	·	·	63.1*
